Source: PubChem BioAssay AID493019 (Circadian Research, Kay Laboratory, University of …, 2011)

Columns and labels:
[1] = molecular target: Cyclin-dependent kinase 7 (Homo sapiens) (UniProt P50613); test: clock period lengtheners with kinase target profiling – cell-based, U2OS Bmal1-dLuc, CKIdelta, CKIalpha, ERK2, CDK7, mechanism study for circadian clock modulator project, late-stage follow-up (AID 493019); settings: U2OS Bmal1-dLuc circadian period lengthening, luminescence; measured here: CDK7 in vitro kinase
How it was run: (§1)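 System: U2OS osteosarcoma cells carrying Bmal1-dLuc reporter, plus in vitro kinases / Also added: ATP at 5 µM final in kinase reactions / Compound dosing: 10-point dilutions for period assay / Times: reporter 5 days, kinases 3 h, 30 °C / Detection: luciferase luminescence every 100 min, Kinase-Glo residual-ATP luminescence for kinases / Read-out: Period-lengthening concentrations and kinase IC50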

[2] = molecular target: Casein kinase I isoform delta (Homo sapiens) (UniProt P48730); test: as above; settings: U2OS Bmal1-dLuc circadian period lengthening, luminescence; for IC50: measured here: CKIdelta in vitro kinase
How it was run: as §1

[3] = tested on: U2OS Bmal1-dLuc circadian period lengthening, luminescence; test: as above
How it was run: as §1

[4] = as above; settings: U2OS Bmal1-dLuc circadian period lengthening, luminescence; for EC (10 h period change): measured here: 10 h period lengthening; for EC (15 h period change): measured here: 15 h period lengthening
How it was run: as §1

[5] = molecular target: Mitogen-activated protein kinase 1 (Homo sapiens) (UniProt P28482); test: as above; settings: U2OS Bmal1-dLuc circadian period lengthening, luminescence; measured here: ERK2 in vitro kinase
How it was run: as §1

[6] = molecular target: Casein kinase I isoform alpha (Homo sapiens) (UniProt P48729); test: as above; settings: U2OS Bmal1-dLuc circadian period lengthening, luminescence; for IC50: measured here: CKIalpha in vitro kinase
How it was run: as §1

IC50 [1] | EC50 ([2]; measured here: CKIdelta cell PER1 degradation) | IC50 [2] | IC50 [5] | EC50 ([6]; measured here: CKIalpha cell PER1 degradation) | IC50 [6] | Structure (SMILES) | EC (5 h period change) [3] | EC (10 h period change) [4] | EC (15 h period change) [4]
29 µM | 9.7 µM | 8.8 µM | 52 µM | 9.2 µM | 5.6 µM | CC(C)n1cnc2c(NCc3cccc(C(F)(F)F)c3)ncnc21 | 1500 nM | 5.7 µM | 13 µM
29 µM | – | 21 µM | 160 µM | – | 23 µM | CC(C)n1cnc2c(NCc3ccccc3)ncnc21 | 4400 nM | 17 µM | 38 µM
